Laboratory results as given in ChEMBL document CHEMBL1131635 (J Med Chem, 1998).

Molecular target: T1, Phosphoglycerate kinase (Saccharomyces cerevisiae S288c, UniProt P00560)
T1 sequence (P00560 whole entry): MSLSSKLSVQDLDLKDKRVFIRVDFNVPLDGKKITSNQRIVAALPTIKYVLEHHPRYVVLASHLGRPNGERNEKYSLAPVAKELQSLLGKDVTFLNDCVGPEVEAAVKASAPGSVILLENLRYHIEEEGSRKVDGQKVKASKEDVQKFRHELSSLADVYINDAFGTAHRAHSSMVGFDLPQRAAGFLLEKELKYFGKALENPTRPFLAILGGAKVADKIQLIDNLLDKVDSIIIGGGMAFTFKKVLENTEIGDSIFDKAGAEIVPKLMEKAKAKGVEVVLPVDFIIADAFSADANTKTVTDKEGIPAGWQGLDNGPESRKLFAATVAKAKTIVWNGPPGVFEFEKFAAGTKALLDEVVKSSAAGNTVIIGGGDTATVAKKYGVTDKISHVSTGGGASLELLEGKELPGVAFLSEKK
Experiment: Dissociation constant of phosphoglycerate kinase (PGK) at pH (3.0-11.0) was determined
Procedure, shortened: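 Free bisphosphonic acids in stirred solution were titrated from pH 11 down to pH 3 by controlled addition of 0.1 M HCl using an autotitrator with a combined glass electrode. The titration curves were plotted over pH 3–11, and successive pKa values of the phosphonic acid groups were calculated from the experimental data.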

O=C(CCCP(=O)(O)O)C(F)(F)P(=O)(O)O
Kd: 76 µM

O=P(O)(O)C(F)(F)COCC(F)(F)P(=O)(O)O
Kd: 265 µM

O=P(O)(O)C(F)(F)CCCCC(F)(F)P(=O)(O)O
Kd: 1000 µM

O=P(O)(O)CCCCC(F)(F)P(=O)(O)O
Kd: 4 µM

O=C(CP(=O)(O)O)NCC(F)(F)P(=O)(O)O
Kd: 2 µM

O=C(CCP(=O)(O)O)C(F)(F)P(=O)(O)O
Kd: 3 µM

O=C(CCP(=O)(O)O)CP(=O)(O)O
Kd: 2 µM

O=C(NCCP(=O)(O)O)C(F)(F)P(=O)(O)O
Kd: 6 µM

O=C(CCC(F)(F)P(=O)(O)O)C(F)(F)P(=O)(O)O
Kd: 5 µM

O=P(O)(O)C(F)(F)C(O)(O)C(F)(F)P(=O)(O)O
Kd: 72 µM

O=C(CP(=O)(O)O)NCCP(=O)(O)O
Kd: 675 µM

O=P(O)(O)CCCCCCP(=O)(O)O
Kd: 2130 µM

O=C(CCCP(=O)(O)O)CP(=O)(O)O
Kd: 19 µM
